The source of these data is ChEMBL document CHEMBL1125581 (J Med Chem, 1991).

Assay [1] deals with T1, Muscarinic acetylcholine receptor M2 (Rattus norvegicus, UniProt P10980).
T1 sequence (P10980 whole entry): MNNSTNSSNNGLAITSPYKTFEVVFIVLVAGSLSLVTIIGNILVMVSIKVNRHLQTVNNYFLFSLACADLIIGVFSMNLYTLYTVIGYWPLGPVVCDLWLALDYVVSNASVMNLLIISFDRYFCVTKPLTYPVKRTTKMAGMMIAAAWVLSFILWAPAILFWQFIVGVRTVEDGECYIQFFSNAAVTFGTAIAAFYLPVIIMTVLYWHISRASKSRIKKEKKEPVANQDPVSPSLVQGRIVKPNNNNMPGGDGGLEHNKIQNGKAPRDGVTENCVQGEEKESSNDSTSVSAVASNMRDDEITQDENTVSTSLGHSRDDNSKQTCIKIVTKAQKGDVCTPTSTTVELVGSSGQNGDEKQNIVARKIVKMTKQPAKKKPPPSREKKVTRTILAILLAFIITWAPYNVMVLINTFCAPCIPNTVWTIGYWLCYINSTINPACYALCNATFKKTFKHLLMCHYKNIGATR
The assay is described as follows: Inhibition of binding of [3H]N-methylscopolamine to muscarinic acetylcholine receptor M2 of rat heart tissue membrane. The format is tissue-based. The procedure, abridged: (§1)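 Rat heart membranes (150–300 μg protein) incubated 90 min at 37 °C in DMEM-Hepes with 0.5 nM [3H]NMS and varied unlabeled analogue concentrations. Bound radioligand collected by rapid GF/B filtration, washed with ice-cold 0.9% NaCl, and scintillation counted. Nonspecific binding with 1 μM atropine subtracted. Ki values come from one to three determinations, each in triplicate.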

Assay [2] has as its target T2, Muscarinic acetylcholine receptor M1 (Rattus norvegicus, UniProt P08482).
T2 sequence (P08482 whole entry): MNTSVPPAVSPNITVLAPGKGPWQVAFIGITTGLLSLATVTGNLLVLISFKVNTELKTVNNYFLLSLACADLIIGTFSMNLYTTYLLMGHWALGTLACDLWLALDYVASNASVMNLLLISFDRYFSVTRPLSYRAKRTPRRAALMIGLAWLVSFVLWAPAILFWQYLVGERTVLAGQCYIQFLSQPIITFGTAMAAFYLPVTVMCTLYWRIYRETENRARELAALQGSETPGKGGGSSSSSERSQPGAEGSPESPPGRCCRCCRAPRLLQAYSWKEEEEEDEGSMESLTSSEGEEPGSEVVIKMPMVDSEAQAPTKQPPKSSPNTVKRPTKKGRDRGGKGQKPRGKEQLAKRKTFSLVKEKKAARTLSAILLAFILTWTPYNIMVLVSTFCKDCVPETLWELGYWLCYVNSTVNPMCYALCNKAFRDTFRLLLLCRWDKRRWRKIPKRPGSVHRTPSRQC
The assay is described as follows: Inhibition of binding of [3H]N-methylscopolamine to muscarinic acetylcholine receptor M1 of transfected rat A9L cells. The format is cell-based.

The target in assay [3] is Muscarinic acetylcholine receptor M3 (Rattus norvegicus, UniProt P08483). Description: Inhibition of binding of [3H]N-methylscopolamine to muscarinic acetylcholine receptor M3 of transfected rat A9L cells. The assay is classed as cell-based.
Sequence of Muscarinic acetylcholine receptor M3 (P08483 whole entry): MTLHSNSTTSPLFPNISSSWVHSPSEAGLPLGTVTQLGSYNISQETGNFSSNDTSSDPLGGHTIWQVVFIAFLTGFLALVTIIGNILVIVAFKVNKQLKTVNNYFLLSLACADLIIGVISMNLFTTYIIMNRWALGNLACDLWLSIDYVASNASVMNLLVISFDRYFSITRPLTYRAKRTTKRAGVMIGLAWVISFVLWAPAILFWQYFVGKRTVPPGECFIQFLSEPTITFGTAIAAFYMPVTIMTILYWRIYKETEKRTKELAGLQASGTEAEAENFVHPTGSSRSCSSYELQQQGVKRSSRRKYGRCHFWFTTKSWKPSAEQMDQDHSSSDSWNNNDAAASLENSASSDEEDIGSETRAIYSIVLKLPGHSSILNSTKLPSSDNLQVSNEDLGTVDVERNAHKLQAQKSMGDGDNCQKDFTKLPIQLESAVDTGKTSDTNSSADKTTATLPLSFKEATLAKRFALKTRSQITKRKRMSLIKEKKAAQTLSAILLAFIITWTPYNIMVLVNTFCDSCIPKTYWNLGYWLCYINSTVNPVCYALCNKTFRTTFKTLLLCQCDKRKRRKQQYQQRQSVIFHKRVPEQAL
For assay [4], the target named is T3, Muscarinic acetylcholine receptor M4 (Rattus norvegicus, UniProt P08485).
T3 sequence (P08485 whole entry): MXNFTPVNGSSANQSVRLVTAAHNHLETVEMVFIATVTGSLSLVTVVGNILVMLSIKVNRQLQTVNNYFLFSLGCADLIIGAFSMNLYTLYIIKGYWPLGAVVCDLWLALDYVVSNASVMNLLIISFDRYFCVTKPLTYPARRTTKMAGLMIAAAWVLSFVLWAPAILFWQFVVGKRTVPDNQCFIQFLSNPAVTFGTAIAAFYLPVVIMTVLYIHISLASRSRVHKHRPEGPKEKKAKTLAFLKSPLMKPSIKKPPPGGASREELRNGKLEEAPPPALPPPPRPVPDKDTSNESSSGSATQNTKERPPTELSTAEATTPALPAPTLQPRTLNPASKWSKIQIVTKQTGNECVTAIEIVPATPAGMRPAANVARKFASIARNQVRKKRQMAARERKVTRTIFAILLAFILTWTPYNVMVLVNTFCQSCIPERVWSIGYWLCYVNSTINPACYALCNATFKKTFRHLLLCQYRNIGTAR
The assay is described as follows: Inhibition of binding of [3H]N-Methyl-scopolamine to muscarinic acetylcholine receptor M4 of rat […] NG108-15 cells. The assay is classed as cell-based.

Assay [5] has as its target T2, Muscarinic acetylcholine receptor M1. The assay is described as follows: Inhibition of binding of [3H]N-Methyl-scopolamine to Muscarinic acetylcholine receptor M1 of transfected A9L cells. The assay is classed as cell-based. The method, boiled down: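 Confluent A9L (transfected m1/m3) or NG108-15 (m4) cultures were lysed in 2 mM Tris-HCl pH 7.1/1 mM EDTA, 30 min, 2 °C, then homogenized. Crude membranes were spun at 50000g. Membranes (150–300 μg protein) were incubated with 0.5 nM [3H]NMS and varied analogue in DMEM-Hepes for 90 min at 37 °C, then filtered. Nonspecific binding was set with 1 μM atropine. Ki values are from 1–3 triplicate determinations.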

The target of assay [6] is T1, Muscarinic acetylcholine receptor M2. The assay is described as follows: Inhibition of binding of [3H]N-Methyl-scopolamine to Muscarinic acetylcholine receptor M2 of rat heart tissue membranes. The format is cell membranes, Membrane. The procedure, abridged:
as §1

In the case of `NCCCCCN1CCN(CC(=O)N2c3ccccc3C(=O)Nc3cccnc32)CC1`, the Ki (as a rule, a measure of affinity in units of concentration, obtained from inhibition or displacement) in assay [1] was 5890 nM; in assay [2], 1170 nM.
On to `CSc1ccc2c(c1)C(=O)Nc1cccnc1N2C(=O)CN1CCN(C)CC1`, for which the Ki in assay [1] was 11000 nM; in assay [3], 3620 nM; in assay [2] it was 4660 nM.
For `NCCCC(=O)NCCN1CCN(CC(=O)N2c3ccccc3C(=O)Nc3cccnc32)CC1`, the Ki in assay [1] was found to be 6340 nM; in assay [3] it was 11500 nM; in assay [2] it was 9530 nM.
Regarding `CS(=O)(=O)N1CCN(CC(=O)N2c3ccccc3C(=O)Nc3cccnc32)CC1`, the Ki in assay [1], in assay [3], in assay [2] and in assay [4] was greater than 100000 nM each time.
With `CC(=O)N1CCN(CC(=O)N2c3ccccc3C(=O)Nc3cccnc32)CC1`, the Ki in assay [1], in assay [3], in assay [2] and in assay [4] was greater than 100000 nM each time.
For `CC(C)(C)OC(=O)NCCCCCCN1CCN(CC(=O)N2c3ccccc3C(=O)Nc3cccnc32)CC1`, the Ki was 21.4 nM in assay [1], 46 nM in assay [3], 37.1 nM in assay [2] and 23.2 nM in assay [4].
In assay [1], `CC(C)(C)OC(=O)NCCNC(=O)c1ccc(CN2CCN(CC(=O)N3c4ccccc4C(=O)Nc4cccnc43)CC2)cc1` yielded a Ki of 2500 nM.
Consider `O=C1Nc2cccnc2N(C(=O)CN2CCN(CCCCN3C(=O)c4ccccc4C3=O)CC2)c2ccccc21`, for which the Ki in assay [1] was 89 nM; in assay [3], 120 nM; in assay [2], 170 nM; in assay [4] it was 210 nM.
With `NCCCCCCCCCN1CCN(CC(=O)N2c3ccccc3C(=O)Nc3cccnc32)CC1`, the Ki in assay [5] and in assay [6] was 24 nM in each case.
Take `CN1CCN(CC(=O)N2c3ccc(S(N)(=O)=O)cc3C(=O)Nc3cccnc32)CC1`: the Ki in assay [1], in assay [3] and in assay [2] was greater than 30000 nM in each case.
For the compound `NCCCCCCN1CCN(CC(=O)N2c3ccccc3C(=O)Nc3cccnc32)CC1`, the Ki is 1340 nM in assay [1] and 1310 nM in assay [2].
`NCCNC(=O)c1ccc(CN2CCN(CC(=O)N3c4ccccc4C(=O)Nc4cccnc43)CC2)cc1`: the Ki was 960 nM in assay [1], 3650 nM in assay [3], 1390 nM in assay [2] and 1040 nM in assay [4].
As for `C#CCN1CCN(CC(=O)N2c3ccccc3C(=O)Nc3cccnc32)CC1`, the Ki in assay [1] was 1370 nM; in assay [2], 1670 nM.
The corresponding values for `O=C1Nc2cccnc2N(C(=O)CN2CCN(CCCCCN3C(=O)c4ccccc4C3=O)CC2)c2ccccc21` are 20 nM and 60 nM.
As to `NCCCCCCCCN1CCN(CC(=O)N2c3ccccc3C(=O)Nc3cccnc32)CC1`, the Ki in assay [5] came to 20 nM; in assay [6] it was 26 nM.
On to `CN1CCN(CC(=O)N2c3ccc(S(=O)(=O)NCCNC(=O)OC(C)(C)C)cc3C(=O)Nc3cccnc32)CC1`, for which the Ki in assay [3] and in assay [2] was greater than 30000 nM in each case.
For `NCCCN1CCN(CC(=O)N2c3ccccc3C(=O)Nc3cccnc32)CC1`, the Ki was 5120 nM in assay [1] and 3870 nM in assay [2].
As to `O=C1Nc2cccnc2N(C(=O)CN2CCN(CCO)CC2)c2ccccc21`, the results for the inhibitory constant (Ki) in assay [1], in assay [3] and in assay [2] were 3200 nM, 9500 nM and 5800 nM, respectively.
For `O=C1Nc2cccnc2N(C(=O)CN2CCN(C(=S)Nc3ccccc3)CC2)c2ccccc21`, the inhibition constant (Ki) in assay [1], in assay [3], in assay [2] and in assay [4] was greater than 100000 nM each time.
For the compound `CC(C)(C)OC(=O)NCCCC(=O)NCCN1CCN(CC(=O)N2c3ccccc3C(=O)Nc3cccnc32)CC1`, the Ki in assay [1] is 3340 nM; in assay [3], 4100 nM; in assay [2], 4800 nM.
The corresponding values for `CC(=O)NCCC(=O)NCCN1CCN(CC(=O)N2c3ccccc3C(=O)Nc3cccnc32)CC1` are 34500 nM, greater than 100000 nM and 39400 nM.
Taken in the same sequence, the figures for `CC(=O)NCCCC(=O)NCCN1CCN(CC(=O)N2c3ccccc3C(=O)Nc3cccnc32)CC1` were 8820 nM, 10800 nM and 9650 nM.
As for `O=C1Nc2cccnc2N(C(=O)CN2CCN(Cc3ccccc3)CC2)c2ccccc21`, the Ki in assay [1] is 240 nM; in assay [3], 240 nM; in assay [2] it was 330 nM; in assay [4] it was 220 nM.
As for `CC(=O)NCCCCCCCCCN1CCN(CC(=O)N2c3ccccc3C(=O)Nc3cccnc32)CC1`, the results for the Ki in assay [5] and in assay [6] were 52 nM and 50 nM, respectively.
Taken in the same sequence, the figures for `COc1ccccc1CNCCCCCCCCCCN1CCN(CC(=O)N2c3ccccc3C(=O)Nc3cccnc32)CC1` were 3.3 nM and 22 nM.
With `CC(=O)NCCNS(=O)(=O)c1ccc2c(c1)C(=O)Nc1cccnc1N2C(=O)CN1CCN(C)CC1`, the Ki in assay [3] and in assay [2] was greater than 30000 nM throughout.
For `O=C1Nc2cccnc2N(C(=O)CN2CCN(C(=O)c3ccccc3)CC2)c2ccccc21`, the Ki in assay [1], in assay [3], in assay [2] and in assay [4] was greater than 100000 nM in each case.
`NCCN1CCN(CC(=O)N2c3ccccc3C(=O)Nc3cccnc32)CC1`: the Ki worked out at 3040 nM in assay [1], 1970 nM in assay [3], 1190 nM in assay [2] and 2840 nM in assay [4].
Take `CN1CCN(CC(=O)N2c3ccc(S(=O)(=O)NCCN)cc3C(=O)Nc3cccnc32)CC1`: the Ki in assay [3] and in assay [2] was greater than 30000 nM in each case.
Turning to `NCCC(=O)NCCN1CCN(CC(=O)N2c3ccccc3C(=O)Nc3cccnc32)CC1`, the Ki in assay [1] stood at 5840 nM; in assay [3] it was 6650 nM; in assay [2] it was 4340 nM.
Turning to `CN1CCN(CC(=O)N2c3cc(CO)ccc3C(=O)Nc3cccnc32)CC1`, the Ki in assay [3] and in assay [2] was 4400 nM in each case.
`CC(C)(C)OC(=O)NCCCCNC(=O)c1ccc(CN2CCN(CC(=O)N3c4ccccc4C(=O)Nc4cccnc43)CC2)cc1`: the Ki in assay [1] came out at 1090 nM; in assay [3], 3470 nM; in assay [2], 1680 nM.
For the compound `O=C1Nc2cccnc2N(C(=O)CN2CCN(CCCN3C(=O)c4ccccc4C3=O)CC2)c2ccccc21`, the results for the Ki in assay [1] and in assay [2] were 840 nM and 1810 nM, respectively.
Taken in the same sequence, the figures for `NCCCCN1CCN(CC(=O)N2c3ccccc3C(=O)Nc3cccnc32)CC1` were 1740 nM and 3080 nM.
Take `CC(=O)NCCN1CCN(CC(=O)N2c3ccccc3C(=O)Nc3cccnc32)CC1`: the Ki in assay [1] was determined as 2520 nM; in assay [3], 970 nM; in assay [2], 670 nM; in assay [4], 2570 nM.
Regarding `CC(C)(C)OC(=O)NCCC(=O)NCCN1CCN(CC(=O)N2c3ccccc3C(=O)Nc3cccnc32)CC1`, the Ki in assay [1] turned out to be 6060 nM; in assay [3], 6190 nM; in assay [2] it was 13300 nM.
Consider `Cc1scc2c1N(C(=O)CN1CCN(C)CC1)c1ccccc1NC2=O` [TELENZEPINE], for which the Ki in assay [1] came to 50.3 nM; in assay [3], 6.9 nM; in assay [2], 1.8 nM; in assay [4] it was 17.4 nM.
